The source made the active and inactive calls. No cut-off for these calls is given here.
Legend:
Klebsiella pneumoniae [1] = assay: Inhibition of Klebsiella pneumoniae KP1087 KPC-2 assessed as biapenem MIC at 4 ug/ml by broth microdilution method
[2] = target: Carbapenem-hydrolyzing beta-lactamase KPC (Klebsiella pneumoniae) (UniProt Q9F663); assay: Inhibition of Klebsiella pneumoniae KP1083 KPC-3 assessed as meropenem MIC at 4 ug/ml by broth microdilution method
How it was run: (§1)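 CLSI broth microdilution (M07-A9, 2012) MIC of the carbapenem against clinical serine carbapenemase-producing strain, tested alone and with the inhibitor held at a fixed 4 μg/mL.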

[3] = target: T1, Beta-lactamase SHV-1 (Klebsiella pneumoniae) (UniProt P0AD64); assay: Inhibition of Klebsiella pneumoniae KP1082 SHV-1 assessed as meropenem MIC at 4 ug/ml by broth microdilution method; how it was run: as §1
T1 sequence (whole entry): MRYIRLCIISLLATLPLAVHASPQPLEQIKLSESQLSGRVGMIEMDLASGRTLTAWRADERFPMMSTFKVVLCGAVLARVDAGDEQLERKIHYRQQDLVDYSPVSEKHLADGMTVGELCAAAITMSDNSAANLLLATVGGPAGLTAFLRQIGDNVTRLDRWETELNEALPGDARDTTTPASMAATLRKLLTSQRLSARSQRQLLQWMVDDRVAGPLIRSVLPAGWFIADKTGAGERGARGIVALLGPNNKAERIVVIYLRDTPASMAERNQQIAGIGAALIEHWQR

Klebsiella oxytoca [4] = assay: Inhibition of Klebsiella oxytoca KX1017 SHV-30 assessed as meropenem MIC at 4 ug/ml by broth microdilution method
Klebsiella pneumoniae [5] = assay: Inhibition of Klebsiella pneumoniae KP1087 SHV-11 assessed as meropenem MIC at 4 ug/ml by broth microdilution method; how it was run: as §1
Klebsiella pneumoniae [6] = assay: Inhibition of Klebsiella pneumoniae KP1087 KPC-2 assessed as meropenem MIC at 4 ug/ml by broth microdilution method; how it was run: as §1
Klebsiella pneumoniae [7] = assay: Inhibition of Klebsiella pneumoniae KP1084 SHV-11 assessed as meropenem MIC at 4 ug/ml by broth microdilution method; how it was run: as §1
[8] = target: Tissue-type plasminogen activator (Homo sapiens, UniProt P00750); assay: Inhibition of tissue plasminogen activator (unknown origin) using GK-pNA as substrate preincubated for 10 mins followed by substrate addition measured for 30 mins by spectrophotometric analysis
How it was run: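 Tissue plasminogen activator (commercial) in 30 mM Tris-HCl, pH 8.5, 30 mM imidazole, 130 mM NaCl. Incubated with inhibitor at several concentrations for 10 min at 37 °C. GK-pNA (listed at 100 μM) was added and absorbance followed for 30 min. Rates were relative to a no-treatment control; IC50 is the concentration giving 50% inhibition.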

Dipeptidyl peptidase 2 = Dipeptidyl peptidase 2 (Homo sapiens, UniProt Q9UHL4); assay: Inhibition of dipeptidyl peptidase 7 (unknown origin) using H-Lys-Pro-AMC as substrate preincubated for 10 mins followed by substrate addition measured for 30 mins by spectrophotometric analysis
How it was run: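 DPP7 (commercial) in 50 mM Na-acetate, pH 5.8. Preincubated 10 min at 37 °C with inhibitor at several concentrations, then H-Lys-Pro-AMC (listed at 100 μM) added and fluorescence monitored for 30 min. Activity was relative to a no-treatment control; IC50 is the concentration giving half inhibition.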

[9] = target: Lysosomal protective protein (Homo sapiens, UniProt P10619); assay: Inhibition of cathepsin A (unknown origin) using MCA-RPPGFSAFK-Dnp as substrate preincubated for 10 mins followed by substrate addition measured for 30 mins by […] analysis
[10] = Half life in rat at 100 mg/kg, iv administered as 0.5 hrs infusion by HPLC-MS method; type: ADME, organism-based; details: in vivo
[11] = Clearance in rat at 1000 mg/kg, iv administered as 0.5 hrs infusion by HPLC-MS method; type: ADME, organism-based; details: in vivo
Homo sapiens = assay: Clearance in human at 1 g administered as 3 hrs of infusion; type: ADME, organism-based; details: in vivo, iv
[12] = target: T2, Class A carbapenemase (Enterobacter cloacae) (UniProt A7WP95); assay: Inhibition of Enterobacter cloacae ECL1058 KPC-3 assessed as biapenem MIC at 4 ug/ml by broth microdilution method
T2 sequence (whole entry): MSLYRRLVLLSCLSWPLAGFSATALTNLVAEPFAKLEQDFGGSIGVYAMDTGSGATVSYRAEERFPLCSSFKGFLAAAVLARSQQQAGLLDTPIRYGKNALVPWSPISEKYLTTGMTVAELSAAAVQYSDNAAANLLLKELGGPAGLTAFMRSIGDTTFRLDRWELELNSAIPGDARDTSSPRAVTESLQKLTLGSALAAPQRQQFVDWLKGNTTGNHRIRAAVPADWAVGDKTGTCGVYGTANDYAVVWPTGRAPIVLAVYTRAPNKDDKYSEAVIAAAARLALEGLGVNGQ

Enterobacter cloacae = assay: Inhibition of Enterobacter cloacae ECL1058 SHV-11 assessed as biapenem MIC at 4 ug/ml by broth microdilution method
Klebsiella oxytoca [13] = assay: Inhibition of Klebsiella oxytoca KX1019 OXA-2 assessed as biapenem MIC at 4 ug/ml by broth microdilution method
Klebsiella pneumoniae [14] = assay: Inhibition of Klebsiella pneumoniae KP1088 SHV-11 assessed as meropenem MIC at 4 ug/ml by broth microdilution method
How it was run: (§2)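 CLSI broth microdilution (M07-A9, 2012) against the clinical K. pneumoniae isolate. Carbapenem MICs were read alone and with 9f held at a fixed 4 μg/mL.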

[15] = target: Beta-lactamase (Klebsiella pneumoniae) (UniProt Q93LQ9); assay: Inhibition of Klebsiella pneumoniae KP1084 KPC-3 assessed as ertapenem MIC at 4 ug/ml by broth microdilution method; how it was run: as §1
Klebsiella pneumoniae [16] = assay: Inhibition of Klebsiella pneumoniae KP1088 SHV-11 assessed as imipenem MIC at 4 ug/ml by broth microdilution method; how it was run: as §2
Klebsiella oxytoca [17] = assay: Inhibition of Klebsiella oxytoca KX1017 OXA-2 assessed as ertapenem MIC at 4 ug/ml by broth microdilution method
[18] = target: Carbapenem-hydrolyzing beta-lactamase KPC (Klebsiella oxytoca) (UniProt Q848S6); assay: Inhibition of Klebsiella oxytoca KX1017 KPC-2 assessed as imipenem MIC at 4 ug/ml by broth microdilution method
Klebsiella oxytoca [19] = assay: Inhibition of Klebsiella oxytoca KX1017 OXA-2 assessed as imipenem MIC at 4 ug/ml by broth microdilution method
Klebsiella pneumoniae [20] = assay: Antibacterial activity against Klebsiella pneumoniae KP1004 by broth microdilution method; type: functional, organism-based
[21] = Inhibition of Escherichia coli recombinant CTX-M-15 assessed as substrate nitrocefin degradation preincubated for 10 mins followed by substrate addition measured every 10 secs for 10 mins by spectrophotometric analysis
How it was run: (§3)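 β-Lactamases purified from overexpressing recombinant E. coli. Enzyme preincubated with inhibitor at varying concentrations for 10 min at room temperature in 50 mM Na phosphate pH 7.0, 0.1 mg/mL BSA. Then 50 μM nitrocefin (final) added and cleavage read at 490 nm every 10 s for 10 min. Ki derived by the Waley method.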

[22] = Inhibition of Escherichia coli recombinant P99 assessed as substrate nitrocefin degradation preincubated for 10 mins followed by substrate addition measured every 10 secs for 10 mins by spectrophotometric analysis; how it was run: as §3

Chain of Lysosomal protective protein (P10619 29-326 limits assumed): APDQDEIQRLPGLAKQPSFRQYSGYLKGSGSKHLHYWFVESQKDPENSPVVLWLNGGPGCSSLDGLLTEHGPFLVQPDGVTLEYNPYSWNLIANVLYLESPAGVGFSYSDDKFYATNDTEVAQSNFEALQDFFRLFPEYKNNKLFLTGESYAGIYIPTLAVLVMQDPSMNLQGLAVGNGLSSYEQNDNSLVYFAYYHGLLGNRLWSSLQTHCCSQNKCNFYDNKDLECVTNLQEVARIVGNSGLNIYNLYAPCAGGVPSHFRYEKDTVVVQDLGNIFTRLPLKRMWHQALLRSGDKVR
Chain of Lysosomal protective protein (P10619 327-480 limits assumed): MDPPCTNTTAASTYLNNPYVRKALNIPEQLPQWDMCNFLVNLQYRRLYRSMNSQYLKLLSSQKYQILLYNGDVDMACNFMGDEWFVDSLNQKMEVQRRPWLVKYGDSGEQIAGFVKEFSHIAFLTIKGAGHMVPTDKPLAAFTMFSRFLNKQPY
Chain of Tissue-type plasminogen activator (P00750 whole entry): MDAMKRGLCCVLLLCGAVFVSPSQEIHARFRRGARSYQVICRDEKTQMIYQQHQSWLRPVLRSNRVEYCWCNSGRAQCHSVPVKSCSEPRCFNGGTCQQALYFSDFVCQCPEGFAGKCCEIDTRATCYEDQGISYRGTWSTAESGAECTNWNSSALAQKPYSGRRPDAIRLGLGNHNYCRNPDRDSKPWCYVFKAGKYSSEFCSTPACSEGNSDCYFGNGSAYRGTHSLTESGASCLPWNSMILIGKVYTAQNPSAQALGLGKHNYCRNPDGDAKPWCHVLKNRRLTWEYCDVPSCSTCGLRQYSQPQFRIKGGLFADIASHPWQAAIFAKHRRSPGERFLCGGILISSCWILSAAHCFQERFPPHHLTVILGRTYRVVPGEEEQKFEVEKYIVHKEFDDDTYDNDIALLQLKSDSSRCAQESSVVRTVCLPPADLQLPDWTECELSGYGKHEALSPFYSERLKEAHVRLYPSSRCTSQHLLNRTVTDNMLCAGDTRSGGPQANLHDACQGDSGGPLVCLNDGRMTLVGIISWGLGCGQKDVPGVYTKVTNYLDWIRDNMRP
Chain of Carbapenem-hydrolyzing beta-lactamase KPC (Klebsiella pneumoniae) (Q9F663 whole entry): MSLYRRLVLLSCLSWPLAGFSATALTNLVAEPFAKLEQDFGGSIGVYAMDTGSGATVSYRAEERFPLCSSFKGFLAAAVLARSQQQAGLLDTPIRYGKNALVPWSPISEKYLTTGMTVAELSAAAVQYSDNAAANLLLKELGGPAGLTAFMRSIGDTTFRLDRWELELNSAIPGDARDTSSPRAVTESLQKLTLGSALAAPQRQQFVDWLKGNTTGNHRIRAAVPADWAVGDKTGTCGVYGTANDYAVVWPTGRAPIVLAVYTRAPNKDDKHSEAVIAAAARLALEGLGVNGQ
Chain of Carbapenem-hydrolyzing beta-lactamase KPC (Klebsiella oxytoca) (Q848S6 whole entry): as the sequence (Q9F663 whole entry) above
Chain of Beta-lactamase (Klebsiella pneumoniae) (Q93LQ9 as listed by the source): as the sequence (Q9F663 whole entry) above

## O=C(O)C[C@@H]1CC[C@H](NC(=O)Cc2cccs2)B(O)O1 [VABORBACTAM]
Klebsiella pneumoniae [1]
  MIC: 0.25 µg/mL
[2]
  MIC: < 0.06 µg/mL
[3]
  MIC: < 0.06 µg/mL
Klebsiella oxytoca [4]
  MIC: < 0.06 µg/mL
Klebsiella pneumoniae [5]
  MIC: 1 µg/mL
Klebsiella pneumoniae [6]
  MIC: 1 µg/mL
Klebsiella pneumoniae [7]
  MIC: 0.5 µg/mL
[8]
  IC50: > 1000 µM
Dipeptidyl peptidase 2
  IC50: > 1000 µM
[9]
  IC50: 1000 µM
[10]
  half-life: 25.2 min
[11]
  clearance: 16.2 mL/min/kg
Homo sapiens
  clearance: 12.8 L/h
[12]
  MIC: < 0.06 µg/mL
Enterobacter cloacae
  MIC: < 0.06 µg/mL
Klebsiella oxytoca [13]
  MIC: 0.25 µg/mL
Klebsiella pneumoniae [14]
  MIC: ≤ 0.06 µg/mL
[15]
  MIC: 4 µg/mL
Klebsiella pneumoniae [16]
  MIC: ≤ 0.06 µg/mL
Klebsiella oxytoca [17]
  MIC: 0.25 µg/mL
[18]
  MIC: 0.13 µg/mL
Klebsiella oxytoca [19]
  MIC: 0.13 µg/mL
Klebsiella pneumoniae [20]
  Activity: inactive
[21]
  Ki: 0.044 µM
[22]
  Ki: 0.053 µM
